# Results reported in ChEMBL document CHEMBL1821649, “Synthesis, characterization of some benzazoles bearing pyridine moiety: search for novel anticancer agents” (2011).
# Tests used:
# Assay type in all cases: functional
# [1] = test system: SK-MEL-28; assay: Antitumor activity against human SK-MEL-28 cells after 48 hrs by SRB assay; details: SK-MEL-28, 48 h
# Summary of the method: (§1)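 NCI-60 human tumour cell panel run under the National Cancer Institute Drug Evaluation Branch protocol. Compounds passing a single-dose prescreen were retested on all lines at five 10-fold dilutions. Growth was expressed as percent growth of treated cells. Response parameters were GI50 (molar concentration giving 50% growth inhibition), TGI (total growth inhibition) and LC50 (median lethal concentration).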
# [2] = test system: UACC-257; assay: Antitumor activity against human UACC257 cells after 48 hrs by SRB assay; details: UACC-257, 48 h
# Summary of the method: (§2)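 NCI-60 human cancer cell line panel run under the NCI Drug Evaluation Branch protocol. Compounds were first screened at a single dose. Those meeting preset inhibition thresholds were retested at five 10-fold dilutions. Output was percent growth of treated cells, given as % growth inhibition. GI50, TGI and LC50 values were derived from the five-dose data.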
# [3] = test system: K562; assay: Antitumor activity against human K562 cells after 48 hrs by SRB assay; details: K562, 48 h; summary of the method: as §1
# [4] = test system: SF-539; assay: Antitumor activity against human SF539 cells after 48 hrs by SRB assay; details: SF-539, 48 h; summary of the method: as §1
# [5] = test system: CAKI-1; assay: Antitumor activity against human Caki1 cells after 48 hrs by SRB assay; details: CAKI-1, 48 h; summary of the method: as §1
# [6] = test system: SR; assay: Antitumor activity against human SR cells after 48 hrs by SRB assay; summary of the method: as §1
# [7] = test system: COLO 205; assay: Antitumor activity against human COLO205 cells after 48 hrs by SRB assay; details: COLO 205, 48 h; summary of the method: as §1
# [8] = test system: PC-3; assay: Antitumor activity against human PC3 cells after 48 hrs by SRB assay; details: PC-3, 48 h; summary of the method: as §1
# [9] = test system: HCC 2998; assay: Antitumor activity against human HCC2998 cells after 48 hrs by SRB assay; details: HCC 2998, 48 h; summary of the method: as §1
# [10] = test system: SF-295; assay: Antitumor activity against human SF295 cells after 48 hrs by SRB assay; details: SF-295, 48 h; summary of the method: as §1
# [11] = test system: MDA-MB-231; assay: Antitumor activity against human MDA-MB-231 cells after 48 hrs by SRB assay; details: MDA-MB-231, 48 h; summary of the method: as §1
# [12] = test system: OVCAR-5; assay: Antitumor activity against human OVCAR5 cells after 48 hrs by SRB assay; details: OVCAR-5, 48 h; summary of the method: as §1
# [13] = test system: HOP-62; assay: Antitumor activity against human HOP62 cells after 48 hrs by SRB assay; details: HOP-62, 48 h; summary of the method: as §1
# [14] = test system: SK-MEL-2; assay: Antitumor activity against human SK-MEL-2 cells after 48 hrs by SRB assay; details: SK-MEL-2, 48 h; summary of the method: as §1
# [15] = test system: HCT-116; assay: Antitumor activity against human HCT116 cells after 48 hrs by SRB assay; details: HCT-116, 48 h; summary of the method: as §1
# [16] = test system: A549; assay: Antitumor activity against human A549 cells after 48 hrs by SRB assay; details: A549, 48 h; summary of the method: as §1
# [17] = test system: U-251; assay: Antitumor activity against human U251 cells after 48 hrs by SRB assay; details: U-251, 48 h; summary of the method: as §2
# [18] = test system: DU-145; assay: Antitumor activity against human DU145 cells after 48 hrs by SRB assay; details: DU-145, 48 h; summary of the method: as §1
# [19] = test system: UACC-62; assay: Antitumor activity against human UACC62 cells after 48 hrs by SRB assay; details: UACC-62, 48 h; summary of the method: as §2
# [20] = test system: CCRF-CEM; assay: Antitumor activity against human CCRF-CEM cells after 48 hrs by SRB assay; summary of the method: as §1
# [21] = test system: SK-OV-3; assay: Antitumor activity against human SKOV3 cells after 48 hrs by SRB assay; details: SK-OV-3, 48 h; summary of the method: as §1
# [22] = test system: ACHN; assay: Antitumor activity against human ACHN cells after 48 hrs by SRB assay; summary of the method: as §1
# [23] = test system: RPMI-8226; assay: Antitumor activity against human RPMI8226 cells after 48 hrs by SRB assay; details: RPMI-8226, 48 h; summary of the method: as §1
# [24] = test system: TK-10; assay: Antitumor activity against human TK10 cells after 48 hrs by SRB assay; details: TK-10, 48 h; summary of the method: as §2
# [25] = test system: OVCAR-8; assay: Antitumor activity against human OVCAR8 cells after 48 hrs by SRB assay; details: OVCAR-8, 48 h; summary of the method: as §1
# [26] = read-out: LC50 (the source's name)
smiles,measurement,setting,value
COc1ccc(-c2c(C#N)cnc(N)c2-c2nc3cc(C)c(C)cc3[nH]2)cc1,GI50,[1],17.2 µM
same,LC50 (median lethal concentration),[1],> 100 µM
same,TGI,[1],> 100 µM
same,GI50,[2],52 µM
same,LC50,[2],> 100 µM
same,TGI,[2],> 100 µM
same,GI50,[3],6.03 µM
same,LC50,[3],> 100 µM
same,TGI,[3],> 100 µM
same,GI50,[4],11.5 µM
same,TGI,[4],41.9 µM
same,CC50,[4]; [26],> 100 µM
same,GI50,[5],14.6 µM
same,TGI,[5],> 100 µM
same,CC50,[5]; [26],> 100 µM
same,GI50,[6],5.64 µM
same,LC50 (median lethal concentration),[6],> 100 µM
same,TGI,[6],> 100 µM
same,GI50,[7],7.78 µM
same,LC50,[7],> 100 µM
same,TGI,[7],63.7 µM
same,GI50,[8],8.86 µM
same,GI50,[9],11 µM
same,TGI,[9],> 100 µM
same,CC50,[9]; [26],> 100 µM
same,GI50,[10],6.41 µM
same,TGI,[10],23.4 µM
same,CC50,[10]; [26],68.2 µM
same,GI50,[11],8.28 µM
same,TGI,[11],> 100 µM
same,CC50,[11]; [26],> 100 µM
same,GI50,[12],52.4 µM
same,TGI,[12],> 100 µM
same,CC50,[12]; [26],> 100 µM
same,GI50,[13],3.65 µM
same,TGI,[13],14.4 µM
same,CC50,[13]; [26],45.2 µM
same,GI50,[14],10.8 µM
same,LC50 (median lethal concentration),[14],> 100 µM
same,TGI,[14],98 µM
same,GI50,[15],4.63 µM
same,TGI,[15],> 100 µM
same,CC50,[15]; [26],> 100 µM
same,GI50,[16],6.54 µM
same,TGI,[16],72.5 µM
same,CC50,[16]; [26],> 100 µM
same,GI50,[17],3.65 µM
same,TGI,[17],12.7 µM
same,CC50,[17]; [26],53.9 µM
same,GI50,[18],6.92 µM
same,TGI,[18],23.8 µM
same,CC50,[18]; [26],61.8 µM
same,GI50,[19],72.2 µM
same,LC50,[19],> 100 µM
same,TGI,[19],> 100 µM
same,GI50,[20],25.6 µM
same,LC50,[20],> 100 µM
same,TGI,[20],> 100 µM
same,GI50,[21],4.84 µM
same,LC50,[21],59.6 µM
same,TGI,[21],18.4 µM
same,GI50,[22],3.98 µM
same,TGI,[22],> 100 µM
same,CC50,[22]; [26],> 100 µM
same,GI50,[23],32.5 µM
same,TGI,[23],> 100 µM
same,CC50,[23]; [26],> 100 µM
same,GI50,[24],5.94 µM
same,TGI,[24],26.4 µM
same,CC50,[24]; [26],99.6 µM
same,GI50,[25],5.2 µM
same,LC50 (median lethal concentration),[25],> 100 µM
same,TGI,[25],26.8 µM
